The source made the active and inactive calls. The calls are words filed in the database; no cut-off is given here.
Assays:
[1] = Toxicity against C57BL/6 mouse hydrodynamically infected with pHBV1.3 mer plasmid carrying HBV genotype D assessed as change in body weight at 0.1 to 1 mg/kg, po once daily and measured upto 6 days post treatment; type: organism-based; conditions: in vivo, 144 h
[2] = test system: HBV genotype D; experiment: Antiviral activity against HBV genotype D hydrodynamically infected as pHBV1.3 mer plasmid carrying viral genome in C57BL/6 mouse assessed as reduction in serum viral DNA level at 0.1 to 1 mg/kg, po once daily and measured upto 6 days post treatment by qRT-PCR analysis; type: functional, organism-based; conditions: hepatitis B virus genotype D
Summary of the method: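 C57BL/6 mice received the HBV 1.3mer plasmid by hydrodynamic tail-vein injection. From one day later they were dosed by oral gavage twice daily at […], with vehicle groups of 20% Kolliphor HS 15 or water; ETV was given once daily. There were 5-6 mice per group. Serum HBV DNA was measured by real-time PCR on days 0, 2, 4 and 6, and body weight was tracked over the 6 days.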

[3] = Cytotoxicity against human HepG2.2.15 cells infected with HBV; type: cell-based, HepG2 2.2.15
Summary of the method: (§1)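 HepG 2.2.15 cells; IC50 is the concentration giving 50% inhibition of cytoplasmic HBV-DNA synthesis; CC50 comes from a CPE (cytopathic effect) cytotoxicity assay in the same cells. Both were derived by the Reed & Muench method, and each experiment was run at least twice separately. SI = CC50/IC50.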

[4] = test system: Hepatitis B virus; experiment: Antiviral activity against HBV infected in human HepG2.2.15 cells assessed as reduction in cytoplasmic DNA synthesis by reed and munch method; type: functional, organism-based; summary of the method: as §1
[5] = Oral bioavailability in Sprague-Dawley rat at 20 mg/kg administered as single dose and measured after 0.25 to 24 hrs by HPLC analysis; type: ADME, organism-based; conditions: in vivo
Summary of the method: (§2)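 Male/female unspecified SD rats, n = 3 per group, received a single dose of TFV at 20 mg/kg by mouth or 5 mg/kg intravenously. Prodrugs were given orally at an equimolar […]. PK parameters were calculated for the released TFV and reported as means.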

[6] = Tmax in Sprague-Dawley rat at 20 mg/kg, po administered as single dose and measured after 0.25 to 24 hrs by HPLC analysis; type: ADME, organism-based; conditions: in vivo; summary of the method: as §2
[7] = AUC(0 to infinity) in Sprague-Dawley rat at 20 mg/kg, po administered as single dose and measured after 0.25 to 24 hrs by HPLC analysis; type: ADME, organism-based; set-up: dose 20 mg/kg, time infinity, route oral; conditions: in vivo; summary of the method: as §2
[8] = AUC(0 to infinity) in Sprague-Dawley rat at 5 mg/kg, iv; type: ADME, organism-based; set-up: dose 5 mg/kg, route intravenous, time infinity; conditions: in vivo; summary of the method: as §2
[9] = Half-life in Sprague-Dawley rat at 20 mg/kg, po administered as single dose and measured after 0.25 to 24 hrs by HPLC analysis; type: ADME, organism-based; conditions: in vivo; summary of the method: as §2
[10] = Clearance in Sprague-Dawley rat at 5 mg/kg, iv; type: ADME, organism-based; conditions: in vivo; summary of the method: as §2
[11] = Selectivity index, ratio of CC50 for human HepG2.2.15 cells to IC50 for HBV infected in human HepG2.2.15 cells; type: toxicity, cell-based; conditions: read-out: Ratio CC50/IC50; summary of the method: as §1
[12] = Half-life in Sprague-Dawley rat at 5 mg/kg, iv; type: ADME, organism-based; conditions: in vivo; summary of the method: as §2
[13] = Cmax in Sprague-Dawley rat at 20 mg/kg, po administered as single dose and measured after 0.25 to 24 hrs by HPLC analysis; type: ADME, organism-based; set-up: dose 20 mg/kg, route oral; conditions: in vivo; summary of the method: as §2
[14] = test system: HBV genotype D; experiment: Antiviral activity against HBV genotype D hydrodynamically infected as pHBV1.3 mer plasmid carrying viral genome in C57BL/6 mouse assessed as log10 reduction in serum viral DNA level at 0.10 to 0.50 mmol/kg/day, po via gavage administered as twice daily dosage and measured on day 4 post treatment by qRT-PCR analysis; type: functional, hepatitis B virus genotype D
Summary of the method: (§3)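 C57BL/6 mice were hydrodynamically injected with HBV 1.3mer plasmid. From one day later (day 0), they were gavaged twice daily at […] or with vehicle; ETV was given orally once daily; n = 5-6 per group. Blood was taken at days 0, 2, 4 and 6, and serum HBV DNA was measured by real-time PCR. Body weight was recorded over 6 days of treatment. Significance was set against vehicle.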

[15] = test system: Hepatitis B virus; experiment: Antiviral activity against HBV infected in pekin duck assessed as reduction in serum viral DNA level administered via oral gavage twice daily for 14 days and measured on day 14 post treatment and on day 3 after treatment cessation by qRT-PCR analysis; type: functional, organism-based
Summary of the method: (§4)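 DHBV-infected ducks, six per group, were gavaged twice daily at 0.1, 0.2 or […] or with vehicle (0.5% CMC-Na or water); 3TC was given orally once daily. Blood was collected at day 0 (pretreatment), day 7, day 14 and 3 days after cessation. Serum DHBV DNA was extracted and quantified by real-time PCR. Body weight was monitored during treatment. Comparison was against vehicle.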

[16] = Toxicity against Pekin duck infected with HBV assessed as change in body weight at 0.1 to 0.4 mmol/kg, po twice daily for 14 days administered via gavage and measured every day during compound dosing; type: organism-based; conditions: anas platyrhynchos, in vivo, 336 h; summary of the method: as §4
[17] = test system: Rattus norvegicus; experiment: Ratio of compound oral bioavailability in Sprague-Dawley rat at 45.5 mg/kg administered as single dose to TDF oral bioavailability in Sprague-Dawley rat at 44.3 mg/kg administered as single dose by HPLC analysis; type: ADME, organism-based; conditions: in vivo
Summary of the method: (§5)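 SD rats received a single oral dose at equimolar […] (TFV 20 mg/kg); intravenous TFV was given at 5 mg/kg. PK parameters were derived from plasma TFV, including oral bioavailability F; n = 3 per group.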

[18] = test system: HBV genotype D; experiment: Antiviral activity against HBV genotype D hydrodynamically infected as pHBV1.3 mer plasmid carrying viral genome in C57BL/6 mouse assessed as reduction in serum viral DNA level administered via oral gavage twice daily and measured upto 6 days post treatment by qRT-PCR analysis; type: functional, organism-based; conditions: hepatitis B virus genotype D; summary of the method: as §3
[19] = test system: Rattus norvegicus; experiment: Ratio of compound oral bioavailability in Sprague-Dawley rat at 45.5 mg/kg administered as single dose to TFV oral bioavailability in Sprague-Dawley rat at 20 mg/kg administered as single dose by HPLC analysis; type: ADME, organism-based; conditions: in vivo; summary of the method: as §5
[20] = test system: Hepatitis B virus; experiment: Potency index, ratio of TFV IC50 to compound IC50 for antiviral activity against HBV infected in human HepG2.2.15 cells; type: functional
[21] = test system: Hepatitis B virus; experiment: Potency index, ratio of Lamivudine IC50 to compound IC50 for antiviral activity against HBV infected in human HepG2.2.15 cells; type: functional
[22] = Toxicity against Pekin duck infected with HBV assessed as change in body weight at 0.2 to 0.4 mmol/kg, […] for 14 days and measured every day during compound dosing; type: organism-based; conditions: anas platyrhynchos, in vivo, po, 336 h
Summary of the method: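 DHBV-infected ducks, six per group, were gavaged twice daily at 0.1, 0.2 or […], with vehicle groups of 0.5% CMC-Na or water; 3TC was given orally once daily. Serum DHBV DNA was measured by real-time PCR on days 0, 7 and 14 and 3 days after dosing stopped, and body weight was monitored. Data are mean ± SD.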

[23] = test system: Hepatitis B virus; experiment: Antiviral activity against HBV infected in pekin duck assessed as reduction in serum viral DNA level at 0.4 mmol/kg, po once daily for 14 days and measured on days 7, 14 post treatment and on day 3 after treatment cessation by qRT-PCR analysis; type: functional, organism-based

Row | SMILES | CC50 [3] [µM] | IC50 [4] [nM] | selectivity ratio [11] | further results
1 | C=C1[C@H](CO)[C@@H](O)C[C@@H]1n1cnc2c(=O)[nH]c(N)nc21.O [ENTECAVIR] |  |  |  | Activity [1]: Non-Toxic; inhibition [2]: Active
2 | CC[C@H](C)[C@H](N)C(=O)OCCCOP(=O)(CO[C@H](C)Cn1cnc2c(N)ncnc21)OCCCOC(=O)[C@@H](N)[C@@H](C)CC | 315 | > 49600 |  | 
3 | C[C@H](Cn1cnc2c(N)ncnc21)OCP(=O)(O)O [TENOFOVIR ANHYDROUS] | 435 | 16000 | 27 | bioavailability [5]: 1.41%; Tmax [6]: 50 min; AUC(0-inf) [7]: 888 ng·h/mL; AUC(0-inf) [8]: 15800 ng·h/mL; half-life [9]: 214 min; clearance [10]: 5.35 mL/min/kg; half-life [12]: 612 min; Cmax [13]: 207 ng/mL
4 | CC(C)C[C@H](N)C(=O)OCCCOP(=O)(CO[C@H](C)Cn1cnc2c(N)ncnc21)OCCCOC(=O)[C@@H](N)CC(C)C | 218 | 4220 | 47 | 
5 | CC(C)[C@H](N)C(=O)OCCOP(=O)(CO[C@H](C)Cn1cnc2c(N)ncnc21)OCCOC(=O)[C@@H](N)C(C)C | 218 | 2600 | 84 | 
6 | C[C@H](Cn1cnc2c(N)ncnc21)OCP(=O)(OCCOC(=O)[C@@H](N)Cc1ccccc1)OCCOC(=O)[C@@H](N)Cc1ccccc1 | 315 | 2930 | 97 | 
7 | CC(C)OC(=O)OCOP(=O)(CO[C@H](C)Cn1cnc2c(N)ncnc21)OCOC(=O)OC(C)C.O=C(O)/C=C/C(=O)O [TENOFOVIR DISOPROXIL FUMARATE] | 20.7 | 850 | 24 | log(activity) [14]: 1.7; inhibition [15]: Dose-dependent effect; Activity [16]: Non-Toxic
8 | CC(C)C[C@H](N)C(=O)OCCOP(=O)(CO[C@H](C)Cn1cnc2c(N)ncnc21)OCCOC(=O)[C@@H](N)CC(C)C | 218 | > 13000 |  | 
9 | CC(C)[C@H](N)C(=O)OCCCOP(=O)(CO[C@H](C)Cn1cnc2c(N)ncnc21)OCCCOC(=O)[C@@H](N)C(C)C | 51.9 | > 3240 |  | 
10 | CC(C)[C@H](N)C(=O)OCOP(=O)(CO[C@H](C)Cn1cnc2c(N)ncnc21)OCOC(=O)[C@@H](N)C(C)C.Cl | 57.3 | 710 | 80 | Ratio [17]: 3; log(activity) [14]: 1.1; inhibition [18]: Dose-dependent effect; Ratio [19]: 7; Ratio IC50 [20]: 22; inhibition [15]: Dose-dependent effect; Ratio IC50 [21]: 3; Activity [16]: Non-Toxic
11 | CC[C@H](C)[C@H](N)C(=O)OCCOP(=O)(CO[C@H](C)Cn1cnc2c(N)ncnc21)OCCOC(=O)[C@@H](N)[C@@H](C)CC | 294 | 12200 | 24 | 
12 | Nc1ccn([C@@H]2CS[C@H](CO)O2)c(=O)n1 [LAMIVUDINE] | > 218 | 2220 | > 98 | Activity [22]: Non-Toxic; inhibition [23]: Active

From ChEMBL document CHEMBL4396904, “Design, Synthesis, and Anti-HBV Activity of New Bis(l-amino acid) Ester Tenofovir Prodrugs” (ACS Med Chem Lett, 2019)
